The source made the active and inactive calls.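 The calls were made as follows: active = compounds whose fitted caspase activation midpoint falls no more than tenfold above the top tested dose; inconclusive = flat fit with activity between 30 and 70 percent, or failed fit; inactive = the rest.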
test system: MEF Flag-A1-IRES-BIM, caspase-Glo luminescence, 3 h; experiment: caspase activation in A1/BIM-primed MEFs, dose response, A1 (Bcl2A1) inhibitor project, cell-based, alternate construct, luminescence (AID 449757)
In short: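 Test system: Flag-A1-IRES-BIM-primed MEF cells. Technique: luminescent caspase activity measurement with CaspaseGlo reagent. Dosing: 100 nL compound added per well by pin transfer. Times: 3-h compound at 37 °C, 30-min cooling, 1-h reagent at RT. Buffer or medium: RPMI-1640 growth medium with 10% FBS.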

**Q.** Which AC50 does the source give for COc1ccc(OC[C@@H](O)CNC(=O)c2cccc3c2C(=O)c2ccc(-c4ccc(F)cc4OCc4ccccc4)cc2S3(=O)=O)cc1 here?
**A.** > 35 µM (inactive)

**Q.** Which AC50 does the source give for Cc1ccc(C#N)c(SCC(=O)Nc2nccs2)n1 here?
**A.** > 35 µM (inactive)

**Q.** Which AC50 does the source give for CCc1nnc(NC(=O)CSc2nc(-c3ccccc3)cc(-c3ccc(F)cc3)c2C#N)s1 here?
**A.** 33.1 µM

**Q.** For O=C(c1ccc(COc2ccc3ccccc3c2)o1)N1N=C(C(F)F)CC1(O)C(F)F (configuration not stated), which AC50 is on record?
**A.** > 35 µM (inactive)

**Q.** How did the AC50 turn out when CC(=O)Nc1ccc(NC(=O)C(=O)NCC(c2ccco2)N2CCc3ccccc32)cc1 (configuration not stated) was run?
**A.** 28.9 µM

**Q.** How did the AC50 turn out when O=C(COc1ccc(/C=N/NC(=O)c2cc3ccccc3o2)cc1Cl)Nc1ccccc1 was run?
**A.** 9.15 µM

**Q.** Which AC50 does the source give for COc1ccc(S(=O)(=O)N2CC(O)CC2C(=O)OCC(=O)Nc2ccc(Cl)cn2)cc1 (configuration not stated) here?
**A.** > 35 µM (inactive)

**Q.** With CCOc1ccc(N2C(=O)/C(=C\c3ccc(O)c(OC)c3)S(=O)(=O)C2c2cccc([N+](=O)[O-])c2)cc1 (configuration not stated) as the compound, how does the AC50 read?
**A.** > 35 µM (inactive)

**Q.** How did the AC50 turn out when CCc1ccc2nc(N(CCCN(C)C)C(=O)c3ccc(S(=O)(=O)N4CCc5ccccc5C4)cc3)sc2c1 was run?
**A.** > 35 µM (inactive)

**Q.** Which AC50 does the source give for CCOc1ccc(NC(=S)NC(=O)/C=C/c2ccc(C)cc2)c([N+](=O)[O-])c1 here?
**A.** 21 µM

**Q.** COc1ccc(OC)c(NC(=O)c2cc(-c3cc(C)ccc3O)n[nH]2)c1 was tested. Which AC50 did it give?
**A.** > 35 µM (inactive)

**Q.** With Cc1ccc(C(=O)COC(=O)c2ccc3c(c2)C(=O)N(c2cccc4ncccc24)C3=O)cc1 as the compound, how does the AC50 read?
**A.** 36.1 µM

**Q.** With COc1cc2c(-c3ccccc3)c(C)oc2cc1/C=N/NC(N)=S as the compound, how does the AC50 read?
**A.** > 35 µM (inactive)

**Q.** With COc1ccc2[nH]c3c(=O)n(/N=C/[C@H]4C(C)C=C(C)CC4C)c(=O)[nH]c3c2c1 (some centres not stated) as the compound, how does the AC50 read?
**A.** 11 µM

**Q.** How did the AC50 turn out when Oc1[nH]c2ccc(Br)cc2c1N=NC(=S)Nc1ccc(F)cc1 was run?
**A.** > 35 µM (inactive)

**Q.** Which AC50 does the source give for O=C(Nc1ccc([N+](=O)[O-])cc1)C(Cc1ccccc1)N1C(=O)c2cccc3cccc(c23)C1=O (configuration not stated) here?
**A.** > 35 µM (inactive)

**Q.** For Cc1ccc(NC(=S)NC(NC(=O)Cc2cccc3ccccc23)C(Cl)(Cl)Cl)cc1 (configuration not stated), which AC50 is on record?
**A.** 20.2 µM

**Q.** O=C(Nc1ccc(Cl)cc1Cl)c1cccc(N2C(=O)C=CC2=O)c1 was tested. Which AC50 did it give?
**A.** 19.1 µM

**Q.** Which AC50 does the source give for C=C1CCc2c([nH]c3ccc(OCC(C)C)cc23)C1=O here?
**A.** 8.5 µM

**Q.** How did the AC50 turn out when COc1cc(NC(=O)c2cccs2)ccc1NC(=O)c1cc2ccccc2o1 was run?
**A.** > 35 µM (inactive)

**Q.** With CC1=NNC(=O)/C1=C\c1cn(-c2ccccc2)nc1-c1cccs1 as the compound, how does the AC50 read?
**A.** 14.2 µM

**Q.** How did the AC50 turn out when CCCCC1CCC(C(=O)N(CC(C)C)c2c(N)n(Cc3ccccc3)c(=O)[nH]c2=O)CC1 (configuration not stated) was run?
**A.** 8.13 µM

**Q.** Which AC50 does the source give for O=[N+]([O-])/C=C/c1ccc2c(ccn2Cc2ccccc2)c1 here?
**A.** 13.4 µM

**Q.** With Cc1ccc(Sc2c([N+](=O)[O-])c(=O)n(C)c3ccccc23)cc1 as the compound, how does the AC50 read?
**A.** > 35 µM (inactive)

**Q.** With N#Cc1cccnc1N1CCN(C(=O)c2cccc3c2C(=O)c2ccc(-c4ccc(Cl)c(C(F)(F)F)c4)cc2S3(=O)=O)CC1 as the compound, how does the AC50 read?
**A.** > 35 µM (inactive)

**Q.** How did the AC50 turn out when NS(=O)(=O)c1ccc(N/N=C2/CCCCC2C2CCCCC2)c([N+](=O)[O-])c1 (configuration not stated) was run?
**A.** 32.3 µM

**Q.** How did the AC50 turn out when COc1cc(C(=O)Nc2cc3c(cc2N2CCCCC2)n(C)c(=O)n3C)cc(OC)c1OC was run?
**A.** > 35 µM (inactive)

**Q.** O=C(/C=C/c1ccc(F)cc1)NC(=S)Nc1ccccc1C(=O)NC1CCCCC1 was tested. Which AC50 did it give?
**A.** > 35 µM (inactive)

**Q.** For COc1ccc(NC(=O)C(=O)N/N=C\c2ccc(CNC(=O)C(=O)Nc3ccc(C)c(C)c3)o2)c(OC)c1, which AC50 is on record?
**A.** 26.1 µM

**Q.** How did the AC50 turn out when CC(C)(C)c1ccc(C(=O)Nc2ccc(O)c3c(=O)cc(-c4cccc(Cl)c4)oc23)cc1 was run?
**A.** > 35 µM (inactive)

**Q.** For Cc1ccc(-c2nc(NC(=O)c3nn(C)cc3[N+](=O)[O-])sc2C)cc1C, which AC50 is on record?
**A.** 3.62 µM

**Q.** Which AC50 does the source give for COc1cc2cnc(-c3ccccc3)c(-c3cccc(C(F)(F)F)c3)c2cc1OC here?
**A.** > 35 µM (inactive)

**Q.** With CC(C)CC(NC(=O)c1ccc(Cl)cc1)C(=O)OCC(=O)c1ccc2c(c1)NC(=O)CO2 (configuration not stated) as the compound, how does the AC50 read?
**A.** 5.62 µM

**Q.** How did the AC50 turn out when Cc1ccc(C=C2C(Cl)=C(Cl)C(Cl)=C2Cl)cc1 was run?
**A.** 4.67 µM

**Q.** CCc1ccccc1NC(=O)C(CC)Sc1nc2cc3c(cc2c(=O)n1Cc1ccco1)OCO3 (configuration not stated) was tested. Which AC50 did it give?
**A.** > 35 µM (inactive)

**Q.** How did the AC50 turn out when C#CC(=O)N(c1cc(OC)ccc1OC)C(C(=O)NC1CCCC1)c1cccs1 (configuration not stated) was run?
**A.** > 35 µM (inactive)

**Q.** How did the AC50 turn out when Cc1cc(C)cc(NC(=O)/C(C#N)=C/c2cn(CC(=O)NCc3ccco3)c3ccccc23)c1 was run?
**A.** 8.5 µM

From PubChem BioAssay AID449757 (Broad Institute, 2010)
